Reference: ChEMBL document CHEMBL4811251 (Eur J Med Chem, 2021)
Calls of active or inactive are those of the source. The rule behind the calls is not given here.

Legend:
[1] = system: MV4-11; assay: Antiproliferative activity against human MV4-11 cells assessed as growth inhibition after 72 hrs by resazurin assay; format: functional
Summary of the method: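 MV4-11 cells kept at 37 °C with 5% CO2 in ATCC-recommended medium plus 10% FBS. In-house resazurin viability assay after 72 h exposure. GI50 reported as mean ± standard deviation from at least two replicates.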

[2] = molecular target: CDK8/Cyclin C (Homo sapiens, UniProt P49336); assay: Inhibition of CDK8/Cyclin C (unknown origin) using RBER-CHKtide as substrate in presence of [33P]gammaATP incubated for 60 mins by microplate scintillation counter analysis
CDK8/Cyclin C, sequence (P49336 whole entry): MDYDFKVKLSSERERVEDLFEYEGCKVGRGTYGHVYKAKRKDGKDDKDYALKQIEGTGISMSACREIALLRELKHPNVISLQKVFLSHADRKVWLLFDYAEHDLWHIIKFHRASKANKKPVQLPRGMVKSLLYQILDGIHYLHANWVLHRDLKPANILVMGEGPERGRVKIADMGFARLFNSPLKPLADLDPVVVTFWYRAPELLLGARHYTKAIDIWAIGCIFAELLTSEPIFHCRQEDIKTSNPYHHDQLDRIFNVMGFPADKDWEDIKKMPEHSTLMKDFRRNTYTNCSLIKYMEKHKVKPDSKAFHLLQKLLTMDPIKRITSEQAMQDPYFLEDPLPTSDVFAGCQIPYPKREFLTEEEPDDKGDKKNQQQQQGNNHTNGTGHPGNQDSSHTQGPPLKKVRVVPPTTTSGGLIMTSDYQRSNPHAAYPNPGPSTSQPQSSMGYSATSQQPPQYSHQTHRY
CDK8/Cyclin C, sequence (P24863 whole entry, further chain): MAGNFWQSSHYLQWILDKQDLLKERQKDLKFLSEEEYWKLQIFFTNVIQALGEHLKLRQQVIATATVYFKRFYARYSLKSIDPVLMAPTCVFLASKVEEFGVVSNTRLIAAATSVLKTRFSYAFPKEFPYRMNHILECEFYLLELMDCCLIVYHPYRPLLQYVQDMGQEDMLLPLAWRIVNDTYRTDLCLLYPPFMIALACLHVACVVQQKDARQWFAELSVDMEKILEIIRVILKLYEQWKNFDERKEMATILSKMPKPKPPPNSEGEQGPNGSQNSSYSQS

[3] = molecular target: Glycogen synthase kinase-3 alpha (Homo sapiens) (UniProt P49840); assay: Inhibition of GSK3alpha (unknown origin) assessed as residual activity at 1 uM relative to control
Glycogen synthase kinase-3 alpha (Homo sapiens), sequence (P49840 2-483 limits assumed): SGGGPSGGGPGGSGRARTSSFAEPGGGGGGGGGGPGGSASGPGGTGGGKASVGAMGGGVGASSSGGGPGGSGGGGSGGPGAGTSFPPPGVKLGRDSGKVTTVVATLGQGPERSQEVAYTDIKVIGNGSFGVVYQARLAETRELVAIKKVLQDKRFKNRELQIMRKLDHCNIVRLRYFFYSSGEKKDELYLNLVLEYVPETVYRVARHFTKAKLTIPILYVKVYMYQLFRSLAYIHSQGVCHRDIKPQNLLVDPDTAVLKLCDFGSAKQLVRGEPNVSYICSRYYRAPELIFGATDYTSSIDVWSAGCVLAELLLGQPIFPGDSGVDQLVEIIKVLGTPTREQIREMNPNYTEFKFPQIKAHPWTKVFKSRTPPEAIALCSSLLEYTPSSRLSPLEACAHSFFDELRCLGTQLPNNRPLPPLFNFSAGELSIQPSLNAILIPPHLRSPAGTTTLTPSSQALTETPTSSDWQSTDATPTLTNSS

[4] = molecular target: Glycogen synthase kinase-3 beta (Homo sapiens) (UniProt P49841); assay: Inhibition of GSK3beta (unknown origin) assessed as residual activity at 1 uM relative to control
Glycogen synthase kinase-3 beta (Homo sapiens), sequence (P49841 whole entry, looked up): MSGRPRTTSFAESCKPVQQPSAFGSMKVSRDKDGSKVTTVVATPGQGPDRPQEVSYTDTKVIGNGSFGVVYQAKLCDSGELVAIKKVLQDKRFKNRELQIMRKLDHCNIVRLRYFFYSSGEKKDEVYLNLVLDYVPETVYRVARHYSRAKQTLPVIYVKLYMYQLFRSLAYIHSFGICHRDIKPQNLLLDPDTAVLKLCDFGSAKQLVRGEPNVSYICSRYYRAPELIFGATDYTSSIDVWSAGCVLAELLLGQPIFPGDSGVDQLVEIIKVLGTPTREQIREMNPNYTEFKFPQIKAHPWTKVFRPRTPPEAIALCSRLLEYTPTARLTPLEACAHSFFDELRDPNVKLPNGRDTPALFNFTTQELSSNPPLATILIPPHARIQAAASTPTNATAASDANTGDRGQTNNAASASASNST

[5] = molecular target: Cyclin-dependent kinase 1/cyclin B1 (Homo sapiens) (UniProt P06493+P14635); assay: Inhibition of CDK1/Cyclin B (unknown origin) assessed as residual activity at 1 uM relative to control; format: protein-complex assay
Cyclin-dependent kinase 1/cyclin B1 (Homo sapiens), sequence (P06493 whole entry, looked up): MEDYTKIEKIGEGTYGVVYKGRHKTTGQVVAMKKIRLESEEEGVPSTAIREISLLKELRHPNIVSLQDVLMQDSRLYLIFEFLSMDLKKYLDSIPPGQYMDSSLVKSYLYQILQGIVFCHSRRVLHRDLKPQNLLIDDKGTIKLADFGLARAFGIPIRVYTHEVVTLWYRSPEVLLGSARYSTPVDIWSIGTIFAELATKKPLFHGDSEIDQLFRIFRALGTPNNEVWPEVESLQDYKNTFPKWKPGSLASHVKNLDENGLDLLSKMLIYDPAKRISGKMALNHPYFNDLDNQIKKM
Cyclin-dependent kinase 1/cyclin B1 (Homo sapiens), sequence (P14635 whole entry, looked up): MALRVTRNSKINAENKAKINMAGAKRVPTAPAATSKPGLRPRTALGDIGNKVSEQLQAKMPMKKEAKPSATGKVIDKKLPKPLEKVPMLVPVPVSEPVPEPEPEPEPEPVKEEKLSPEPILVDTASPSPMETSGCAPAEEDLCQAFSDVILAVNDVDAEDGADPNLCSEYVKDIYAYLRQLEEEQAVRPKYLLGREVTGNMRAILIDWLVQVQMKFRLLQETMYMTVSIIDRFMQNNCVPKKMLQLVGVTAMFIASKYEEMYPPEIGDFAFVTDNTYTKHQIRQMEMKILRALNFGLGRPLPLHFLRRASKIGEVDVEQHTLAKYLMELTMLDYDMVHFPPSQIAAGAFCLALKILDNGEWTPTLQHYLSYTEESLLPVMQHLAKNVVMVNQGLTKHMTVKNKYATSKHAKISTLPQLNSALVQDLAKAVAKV

[6] = molecular target: CDK9/cyclin T1 (Homo sapiens) (UniProt O60563+P50750); assay: Inhibition of CDK9/Cyclin T1 (unknown origin) assessed as residual activity at 1 uM relative to control; format: protein-complex assay
[7] = molecular target: Protein kinase C theta (Homo sapiens) (UniProt Q04759); assay: Inhibition of PKC theta (unknown origin) assessed as residual activity at 1 uM relative to control
Protein kinase C theta (Homo sapiens), sequence (Q04759 whole entry, looked up): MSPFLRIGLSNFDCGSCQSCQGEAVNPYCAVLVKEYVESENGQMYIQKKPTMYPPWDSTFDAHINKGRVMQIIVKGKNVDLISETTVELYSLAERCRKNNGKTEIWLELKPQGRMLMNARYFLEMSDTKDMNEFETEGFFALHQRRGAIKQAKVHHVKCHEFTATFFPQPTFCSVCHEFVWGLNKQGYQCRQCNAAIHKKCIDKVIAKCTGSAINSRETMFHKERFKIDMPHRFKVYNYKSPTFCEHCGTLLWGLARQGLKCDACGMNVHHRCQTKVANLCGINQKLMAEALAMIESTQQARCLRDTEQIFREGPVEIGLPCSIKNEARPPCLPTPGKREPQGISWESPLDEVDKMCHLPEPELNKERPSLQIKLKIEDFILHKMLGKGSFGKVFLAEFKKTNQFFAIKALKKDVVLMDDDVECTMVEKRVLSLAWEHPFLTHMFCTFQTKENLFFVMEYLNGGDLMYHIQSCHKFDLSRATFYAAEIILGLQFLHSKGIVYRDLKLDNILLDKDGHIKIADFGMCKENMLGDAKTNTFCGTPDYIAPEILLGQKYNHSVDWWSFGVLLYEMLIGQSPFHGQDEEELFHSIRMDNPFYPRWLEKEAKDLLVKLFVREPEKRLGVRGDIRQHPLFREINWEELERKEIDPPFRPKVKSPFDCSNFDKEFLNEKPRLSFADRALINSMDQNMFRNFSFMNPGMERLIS

[8] = Volume of distribution at steady state in Sprague-Dawley rat at 5 mg/kg, iv measured upto 24 hrs by LC/MS/MS analysis; format: ADME, organism-based; conditions: in vivo, read-out: Vdss
[9] = Volume of distribution at steady state in BALB/c mouse at 2 mg/kg, iv measured upto 24 hrs by LC/MS/MS analysis; format: ADME, organism-based; conditions: in vivo, read-out: Vdss
[10] = Clearance in Sprague-Dawley rat at 5 mg/kg, iv measured upto 24 hrs by LC/MS/MS analysis; format: ADME, organism-based; conditions: in vivo
[11] = Clearance in BALB/c mouse at 2 mg/kg, iv measured upto 24 hrs by LC/MS/MS analysis; format: ADME, organism-based; conditions: in vivo
[12] = Cmax in Sprague-Dawley rat at 5 mg/kg, iv measured upto 24 hrs by LC/MS/MS analysis; format: ADME, organism-based; parameters: route intravenous, dose 5 mg/kg, time <=24; conditions: in vivo
[13] = Cmax in Sprague-Dawley rat at 20 mg/kg, po measured upto 24 hrs by LC/MS/MS analysis; format: ADME, organism-based; parameters: route oral, dose 20 mg/kg, time <=24; conditions: in vivo
[14] = Cmax in BALB/c mouse at 2 mg/kg, iv measured upto 24 hrs by LC/MS/MS analysis; format: ADME, organism-based; parameters: route intravenous, dose 2 mg/kg, time <=24; conditions: in vivo
[15] = Cmax in BALB/c mouse at 10 mg/kg, po measured upto 24 hrs by LC/MS/MS analysis; format: ADME, organism-based; parameters: route oral, dose 10 mg/kg, time <=24; conditions: in vivo
[16] = Tmax in Sprague-Dawley rat at 5 mg/kg, iv measured upto 24 hrs by LC/MS/MS analysis; format: ADME, organism-based; conditions: in vivo
[17] = Tmax in Sprague-Dawley rat at 20 mg/kg, po measured upto 24 hrs by LC/MS/MS analysis; format: ADME, organism-based; conditions: in vivo
[18] = Tmax in BALB/c mouse at 2 mg/kg, iv measured upto 24 hrs by LC/MS/MS analysis; format: ADME, organism-based; conditions: in vivo
[19] = Tmax in BALB/c mouse at 10 mg/kg, po measured upto 24 hrs by LC/MS/MS analysis; format: ADME, organism-based; conditions: in vivo
[20] = Half life in Sprague-Dawley rat at 5 mg/kg, iv measured upto 24 hrs by LC/MS/MS analysis; format: ADME, organism-based; conditions: in vivo
[21] = Half life in Sprague-Dawley rat at 20 mg/kg, po measured upto 24 hrs by LC/MS/MS analysis; format: ADME, organism-based; conditions: in vivo
[22] = Half life in BALB/c mouse at 2 mg/kg, iv measured upto 24 hrs by LC/MS/MS analysis; format: ADME, organism-based; conditions: in vivo
[23] = Half life in BALB/c mouse at 10 mg/kg, po measured upto 24 hrs by LC/MS/MS analysis; format: ADME, organism-based; conditions: in vivo
[24] = AUC in Sprague-Dawley rat at 5 mg/kg, iv measured upto 24 hrs by LC/MS/MS analysis; format: ADME, organism-based; parameters: route intravenous, dose 5 mg/kg, time <=24; conditions: in vivo
[25] = AUC in Sprague-Dawley rat at 20 mg/kg, po measured upto 24 hrs by LC/MS/MS analysis; format: ADME, organism-based; parameters: route oral, dose 20 mg/kg, time <=24; conditions: in vivo
[26] = AUC in BALB/c mouse at 2 mg/kg, iv measured upto 24 hrs by LC/MS/MS analysis; format: ADME, organism-based; parameters: route intravenous, dose 2 mg/kg, time <=24; conditions: in vivo
[27] = AUC in BALB/c mouse at 10 mg/kg, po measured upto 24 hrs by LC/MS/MS analysis; format: ADME, organism-based; parameters: route oral, dose 10 mg/kg, time <=24; conditions: in vivo
[28] = Oral bioavailability in Sprague-Dawley rat at 20 mg/kg measured upto 24 hrs by LC/MS/MS analysis; format: ADME, organism-based; conditions: in vivo
[29] = Oral bioavailability in BALB/c mouse at 10 mg/kg measured upto 24 hrs by LC/MS/MS analysis; format: ADME, organism-based; conditions: in vivo

O=C1NCCC12CCN(c1c(Cl)cncc1-c1cccs1)CC2
GI50 [1]: 480 nM
Ki [2]: 10 nM

O=C1NCCC12CCN(c1c(Cl)cncc1-c1ccc(CN3CCOCC3)s1)CC2
GI50 [1]: 2960 nM
Ki [2]: 32 nM

O=Cc1ccc(-c2cncc(Cl)c2N2CCC3(CCNC3=O)CC2)o1
GI50 [1]: 5190 nM
Ki [2]: 82 nM

O=C1NCCC12CCN(c1c(Cl)cncc1-c1cn[nH]c1)CC2
GI50 [1]: 8520 nM
Ki [2]: 254 nM

O=C1NCCC12CCN(c1c(Cl)cncc1-c1ccc(CN3CCCC3)s1)CC2
GI50 [1]: 3370 nM
Ki [2]: 132 nM

Cc1cc(-c2cncc(Cl)c2N2CCC3(CCNC3=O)CC2)sc1C=O
GI50 [1]: 2530 nM
Ki [2]: 119 nM

O=C1NCCC12CCN(c1c(Cl)cncc1-c1ccsc1)CC2
GI50 [1]: 190 nM
Ki [2]: 18 nM

Cc1ccc(-c2cncc(Cl)c2N2CCC3(CCNC3=O)CC2)s1
GI50 [1]: 650 nM
Ki [2]: 10 nM

Cn1cccc1-c1cncc(Cl)c1N1CCC2(CCNC2=O)CC1
GI50 [1]: 900 nM
Ki [2]: 30 nM

O=C1NCCC12CCN(c1c(Cl)cncc1-c1ccc(-c3ccccc3)s1)CC2
GI50 [1]: 960 nM
Activity [3]: 62%
Activity [4]: 74%
Activity [5]: inactive
Activity [6]: inactive
Activity [7]: inactive
Ki [2]: 5 nM

Cc1ccsc1-c1cncc(Cl)c1N1CCC2(CCNC2=O)CC1
GI50 [1]: 910 nM
Ki [2]: 8 nM

Nc1ncc(-c2cc3ccccc3s2)c(N2CCC3(CCNC3=O)CC2)c1Cl
GI50 [1]: 160 nM
Vd [8]: 1.32 L/kg
Vd [9]: 1.6 L/kg
clearance [10]: 13.2 mL/min/kg
clearance [11]: 33.3 mL/min/kg
Cmax [12]: 11.1 µM
Cmax [13]: 1.35 µM
Cmax [14]: 4.96 µM
Cmax [15]: 1.68 µM
Tmax [16]: 9 min
Tmax [17]: 5 h
Tmax [18]: 3 min
Tmax [19]: 0.18 h
half-life [20]: 4.41 h
half-life [21]: 10.1 h
half-life [22]: 0.88 h
half-life [23]: 1.67 h
AUC at 24 h [24]: 18.4 µM·h
AUC at 24 h [25]: 19.5 µM·h
AUC at 24 h [26]: 2.4 µM·h
AUC at 24 h [27]: 3.4 µM·h
bioavailability [28]: 26%
bioavailability [29]: 28%
Ki [2]: 7 nM

O=Cc1ccc(-c2cncc(Cl)c2N2CCC3(CCNC3=O)CC2)s1
GI50 [1]: 750 nM
Ki [2]: 67 nM

CC(=O)c1ccc(-c2cncc(Cl)c2N2CCC3(CCNC3=O)CC2)s1
GI50 [1]: 1440 nM
Ki [2]: 66 nM

O=Cc1cc(-c2cncc(Cl)c2N2CCC3(CCNC3=O)CC2)co1
GI50 [1]: 5150 nM
Ki [2]: 185 nM

O=C1NCCC12CCN(c1c(Cl)cncc1-c1ccoc1)CC2
GI50 [1]: 750 nM
Ki [2]: 42 nM

O=C1NCCC12CCN(c1c(Cl)cncc1-c1ccco1)CC2
GI50 [1]: 940 nM
Ki [2]: 26 nM

CC(=O)c1sccc1-c1cncc(Cl)c1N1CCC2(CCNC2=O)CC1
GI50 [1]: > 100000 nM
Ki [2]: 4660 nM

O=C1NCCC12CCN(c1c(Cl)cncc1-c1ccc(Cl)s1)CC2
GI50 [1]: 560 nM
Ki [2]: 14 nM

O=C1NCCC12CCN(c1c(Cl)cncc1-c1ccc(CN3CCCCC3)s1)CC2
GI50 [1]: 4010 nM
Ki [2]: 106 nM

O=Cc1cscc1-c1cncc(Cl)c1N1CCC2(CCNC2=O)CC1
GI50 [1]: 27100 nM
Ki [2]: 845 nM

Cc1csc(-c2cncc(Cl)c2N2CCC3(CCNC3=O)CC2)c1
GI50 [1]: 650 nM
Ki [2]: 10 nM

O=Cc1sccc1-c1cncc(Cl)c1N1CCC2(CCNC2=O)CC1
GI50 [1]: 28700 nM
Ki [2]: 1750 nM

CC(C)(C)OC(=O)N1CCN(Cc2ccc(-c3cncc(Cl)c3N3CCC4(CCNC4=O)CC3)s2)CC1
GI50 [1]: 5150 nM
Ki [2]: 46 nM

Cn1cc(-c2cncc(Cl)c2N2CCC3(CCNC3=O)CC2)cn1
GI50 [1]: 5530 nM
Ki [2]: 230 nM

Cc1ccc(-c2cncc(Cl)c2N2CCC3(CCNC3=O)CC2)o1
GI50 [1]: 4950 nM
Ki [2]: 22 nM

Cn1ncc2cc(-c3cnc(N)c(Cl)c3N3CCC4(CCNC4=O)CC3)ccc21
GI50 [1]: 50 nM

O=C1NCCC12CCN(c1c(Cl)cncc1-c1cc[nH]c1)CC2
GI50 [1]: 1050 nM
Ki [2]: 14 nM

O=Cc1cc(-c2cncc(Cl)c2N2CCC3(CCNC3=O)CC2)cs1
GI50 [1]: 730 nM
Ki [2]: 52 nM

CCOCOCc1ccc(-c2cncc(Cl)c2N2CCC3(CCNC3=O)CC2)o1
GI50 [1]: 2970 nM
Ki [2]: 36 nM

O=C1NCCC12CCN(c1c(Cl)cncc1-c1cnn(C(F)F)c1)CC2
GI50 [1]: 6140 nM
Ki [2]: 93 nM
